Measured values gathered from unrelated publications.
In brackets after ≈: the same amount, converted by molar mass.
Organism: Mycobacterium tuberculosis
Effect on: microbial growth

Compound	method	strain	measurement	result
CNC(=O)c1cc(C(F)F)ccc1OCCc1cccc(F)c1			IC50	0.73 µM
COc1ccc(-c2cc(C(F)(F)F)c3c(N)c(C(=O)N4CCC4)sc3n2)cc1		H37RV	IC50	> 100 µM
CO[C@H]1/C=C/O[C@@]2(C)Oc3c(C)c(O)c4c(O)c(c(/C=N/N5CCN(C)CC5)c(O)c4c3C2=O)NC(=O)/C(C)=C\C=C\[C@H](C)[C@H](O)[C@@H](C)[C@@H](O)[C@@H](C)[C@H](OC(C)=O)[C@@H]1C		H37RA	MIC90	0.01 µM (≈ 0.00823 µg/mL)
CCCCCCC#Cc1cncc(-c2nnc(SC[C@H]3O[C@@H](n4ccc(=O)[nH]c4=O)[C@H](O)[C@@H]3O)n2C)c1	resazurin	ERDMAN	IC50	98 µM
Fc1ccc(CCOc2cc(-c3ccccn3)nc3nncn23)cc1		H37RV	MIC	> 100 µM
O=c1c2cc(Cl)ccc2[nH]c(=S)n1Cc1ccc(-n2cccn2)nc1		H37RV	MIC90	> 100 µM
CC(=O)c1ccc(OCCc2cccc(F)c2)c(C(N)=O)c1			IC50	1.3 µM
Cc1ccc(Cn2c(=S)[nH]c3ccc(Cl)cc3c2=O)cn1		H37RV	MIC90	> 25 µM
COc1ccc(-c2cc(C(F)(F)F)c3c(N)c(C(=O)Nc4ccc(C)cc4C)sc3n2)cc1		H37RV	IC50	> 100 µM
Cc1ccc(CCNc2cc(-c3ccc(Cl)s3)nc3nncn23)cc1		H37RV	MIC	4.8 µM (≈ 1.78 µg/mL)
C[C@H](N)C(=O)OCc1cc2[nH]c(=S)n(Cc3cncnc3)c(=O)c2cc1Cl		H37RV	MIC90	4.22 µM (≈ 1.71 µg/mL)
Nc1c(C(=O)N2CCOCC2)sc2nc(-c3ccccc3)ccc12		H37RV	IC50	46 µM
CO[C@H]1/C=C/O[C@@]2(C)Oc3c(C)c(O)c4c(O)c(c(/C=N/N5CCN(C)CC5)c(O)c4c3C2=O)NC(=O)/C(C)=C\C=C\[C@H](C)[C@H](O)[C@@H](C)[C@@H](O)[C@@H](C)[C@H](OC(C)=O)[C@@H]1C		H37RV	MIC50	0.06 mg/L (≈ 0.0729 µM)
CCCCCCC#Cc1cncc(-c2nnc(SCc3ccc([N+](=O)[O-])o3)n2CCO)c1	resazurin	ERDMAN	IC50	1.3 µM
Cc1ccc(CCNc2cc(-c3ccccn3)nc3nncn23)cc1		H37RV	MIC	0.26 µM (≈ 0.0859 µg/mL)
CCCCCCC#Cc1cncc(-c2nnc(SCc3cc([N+](=O)[O-])cc([N+](=O)[O-])c3)n2CCOC2OC(CN)C(O)C2O)c1 (centres unmarked)	resazurin	ERDMAN	IC50	18 µM
Nc1c(C(=O)NCc2ccccc2)sc2nc(-c3ccccc3)ccc12		H37RV	IC50	42 µM
NC(=O)c1cncc(Cn2c(=S)[nH]c3ccc(Cl)cc3c2=O)c1		H37RV	MIC90	63 µM (≈ 21.8 µg/mL)
CC(C)(O)c1ccc(OCCc2cccc(F)c2)c(C(N)=O)c1			IC50	2.7 µM

Compound	method	strain	measurement	result
Cc1cccc(NC(=O)c2sc3nc(-c4cccs4)cc(C(F)(F)F)c3c2N)c1C		H37RV	IC50	> 100 µM
c1ccc(-c2cc(Nc3ccc(N4CCOCC4)cc3)n3cnnc3n2)nc1		H37RV	MIC	> 100 µM
O=c1c2cc(Cl)c(CF)cc2[nH]c(=S)n1Cc1cccnc1		H37RV	MIC90	6.72 µM (≈ 2.26 µg/mL)
CCCCCCC#Cc1cncc(-c2nnc(SCc3cc([N+](=O)[O-])cc([N+](=O)[O-])c3)n2C2CCNCC2)c1	resazurin	ERDMAN	IC50	2.6 µM
O=c1c2cc(C(F)(F)F)ncc2[nH]c(=S)n1Cc1cccnc1		H37RV	MIC90	45.5 µM (≈ 15.4 µg/mL)
CCc1ccc(CCNc2cc(-c3ccco3)nc3nncn23)cc1		H37RV	MIC	0.43 µM (≈ 0.143 µg/mL)
NNC(=O)c1ccncc1			MIC50	0.1 mg/L (≈ 0.729 µM)
Clc1ccc(CCNc2cc(-c3ccccn3)nc3nnc(C4CC4)n23)cc1		H37RV	MIC	36 µM (≈ 14.1 µg/mL)
N#Cc1cc2c(=O)n(Cc3cccnc3)c(=S)[nH]c2cn1		H37RV	MIC90	85.8 µM (≈ 25.3 µg/mL)
CCCCCCC#Cc1cncc(-c2nnc(SCc3ccc([N+](=O)[O-])cc3)n2CCCN)c1	resazurin	ERDMAN	IC50	20 µM
CC(c1cccnc1)n1c(=S)[nH]c2cc(CO)c(Cl)cc2c1=O (centres unmarked)		H37RV	MIC90	> 100 µM
NCC[C@H](O)C(=O)N[C@@H]1C[C@H](N)[C@@H](O[C@H]2O[C@H](CN)[C@@H](O)[C@H](O)[C@H]2O)[C@H](O)[C@H]1O[C@H]1O[C@H](CO)[C@@H](O)[C@H](N)[C@H]1O			MIC50	0.25 mg/L (≈ 0.427 µM)
Nc1c(C(=O)Nc2ccccc2C(F)(F)F)sc2nc(-c3ccccc3)cc(C(F)(F)F)c12		H37RV	IC50	> 100 µM
CCCCCCC#Cc1cncc(-c2nnc(SCc3ccc(Cl)cc3)n2CCO)c1	resazurin	ERDMAN	IC50	49 µM
COc1ccc(-c2cc(C(F)(F)F)c3c(N)c(C(=O)N4CC(F)(F)C4)sc3n2)cc1		H37RV	IC50	> 50 µM
FC(F)(F)c1ccc(CCNc2cc(-c3cccs3)nc3nncn23)cc1		H37RV	IC90	0.31 µM
CCCCCCC#Cc1cncc(-c2nnc(SCc3ccc([N+](=O)[O-])o3)n2CCCN)c1	resazurin	ERDMAN	IC50	12 µM
Cc1cccc(NC(=O)c2sc3nc(-c4ccco4)cc(C(F)(F)F)c3c2N)c1C		H37RV	IC50	> 100 µM
CCc1ccc(CCNc2cc(-c3ccccn3)nc3nnc(C4CC4)n23)cc1		H37RV	MIC	50 µM (≈ 19.2 µg/mL)
